Assay results taken from ChEMBL document CHEMBL4513216, “Probing the Open Global Health Chemical Diversity Library for Multistage-Active Starting Points for Next-Generation Antimalarials” (ACS Infect Dis, 2020).

Test: Toxicity liver stage against HepG2, at 10uM
Assay type: cell-based
Set-up: test concentration 10 uM, cell line HepG2-A16-CD81EGFP
Conditions: human, HepG2-A16-CD81EGFP cells; read-out: INHIBITION
Outline: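 Uninfected HepG2-A16-CD81EGFP cells, 3 × 10^3 per well, 1536-well, plated on prespotted compound at 10 μM final, parasite-free screening media added to match infected plates; puromycin 10 μM positive, DMSO 0.5% negative; run in parallel with 48 h PbLuc assay at 37 °C, 5% CO2; viability by CellTiter-Glo luminescence, normalized to controls.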

SMILES | cytotoxicity at 10 µM [%]
COC[C@]1(O)CCN(c2cc(C3CC3)ncn2)CC1(C)C | -1.53
O=C(Nc1cn[nH]c1)N(CCO)C1CCc2ccccc21 (stereo unspecified) | -8.74
CC(=O)N1CCCN(C(=O)NCc2ccc(Cl)s2)CC1 | -4.02
CCC(NC(=O)CN(C)Cc1ccc(C)o1)c1ccc(C)cc1 (stereo unspecified) | 3.97
c1ccc(CNC[C@H]2COCc3nc4cccnc4n32)cc1 | -1.84
CCCN1CCN(C(=O)Cc2nc(-c3ccco3)oc2C)CC1 | -6.14
Cc1cccn2c(CC(=O)N3CCC(CCn4cccn4)CC3)cnc12 | -53.1
Cc1ccc(CN(C(=O)NC2CCS(=O)(=O)C2)C2CC2)o1 (stereo unspecified) | -155
CC(C)c1ccc(CN2CCCC3(CC2)CN(C)C(=O)O3)cc1 (stereo unspecified) | -3.44
O=C(C1CC=CC1)N1C[C@@H]2[C@@H](C1)OCC(=O)N2Cc1cccnc1 | 2.45
CCc1nc(N)nc(N2CCCC3(CCN(C)CC3)CC2)c1C | -179
O=C(O)[C@@H]1CN(C(=O)c2ccc3[nH]nnc3c2)C[C@H]1c1cccc(F)c1 | -8.66
CN(C)[C@@H]1CCN(C(=O)Cc2ccc(F)cc2)[C@H]1Cc1cnn(C)c1 | 4.58
Cc1ccc(-c2nc(CNC3CCc4ncnn4C3)co2)cc1 (stereo unspecified) | -3.75
Cn1ccnc1CN1CCN(c2ncnc3ccsc23)CC1 | -7.95
NC(=O)C(NC(=O)c1ccc(NC2CC2)nc1)c1ccccc1 (stereo unspecified) | 10.8
Cc1ccc(C2CSCCN2C(=O)c2ccnc(N(C)C)c2)o1 (stereo unspecified) | 12.8
CN1CCCC(N2CCN(c3cc(C(F)(F)F)ccn3)CC2)C1 (stereo unspecified) | 5.12
CN(C)C(=O)CN1C[C@H]2CCN(C(=O)c3ccccc3)CC[C@H]2S1(=O)=O | 9.1
CS(=O)(=O)CCC(=O)NC1CC(c2cccc(Cl)c2)C1 (stereo unspecified) | 1.36
CC(C)(C)NC(=O)c1ccn(COc2ccccc2Cl)n1 | 10.7
Cc1ccc2nc(C3CCCN3Cc3nnc(C)s3)[nH]c2c1 (stereo unspecified) | -2.82
CCOc1ccc(CC(=O)N2CCN(c3nccn3CC)CC2)cc1 | 11.1

SMILES | cytotoxicity at 10 µM [%]
Fc1cccc(CN2CCC[C@H](Cn3nnc(-c4ccccn4)n3)C2)c1 | 3.44
CC(=O)N(Cc1noc(C)n1)C1CCN(Cc2cccc(C#N)c2)C1 (stereo unspecified) | -0.645
COc1ccc(CCNC(=O)Cn2ncc3c2c(C)nn3C)cc1 | 8.93
CCOc1ccc(S(=O)(=O)Nc2cnc(OC)nc2OC)cc1 | 44.7
COc1c(F)cc(NC(=O)N2CCC(CSC)C2)cc1F (stereo unspecified) | 10.2
O=C(N[C@@H]1CN[C@@H]2CCCO[C@@H]21)c1cscn1 | -8.69
Cn1nc(C2CCNC2)c2c(C(=O)NC3CC3)cc(C3CC3)nc21 (stereo unspecified) | 13.9
CCOCc1nn(C)c2c1CN(C(=O)c1ccno1)CC2 | 8.61
N#Cc1ccc(CNc2cccc(C(=O)N3CCOCC3)c2)cc1 | -4.34
Cn1ccc(CN2CCCC23CCN(Cc2ccccc2F)CC3)n1 | -104
COc1ccc(C(=O)Nc2nncs2)cn1 | -11.9
CCNc1cc2c(nn1)CCN(C(=O)CCc1c(C)noc1Cl)C2 | -3.25
CCN(CC)Cc1cc(=O)n2c(n1)CN(C(=O)c1ccc[nH]1)CCC2 | -112
Cn1ncc2c1NC(=O)CC2c1ccc(O)cc1 (stereo unspecified) | 24.3
COc1ccc(CN(C(=O)CCC(C)C)c2cnn(C)c2)c(OC)c1 | -1.35
Cc1ccc(C(=O)NC2CCN(Cc3noc(CC(C)C)n3)CC2)s1 | -15.2
Cc1ccnc(C2CCCN2C(=O)CN(C)C)n1 (stereo unspecified) | -19.1
CN(C)CCN(Cc1ccco1)C(=O)Cc1cn2ccsc2n1 | 5.92
Cn1cccc1C(=O)N1CCC(c2nccn2Cc2ccncc2)CC1 | -12
CN1CCN(c2cc(CNC(=O)c3ccc(Cl)o3)ccn2)CC1 | -9.69
CCc1nc(CNCCn2cc(C)cn2)no1 | -4.32
Cc1nc(N(C)C2CCCCC2)ncc1C(C)NC(=O)c1cscn1 (stereo unspecified) | -134
CCc1ccc(CCn2cnc(C#N)n2)cc1 | -0.224

SMILES | cytotoxicity at 10 µM [%]
CC(=O)CCC(=O)N1CCC2(CC1)N=C(CCC(C)C)NC2=O | -7.14
CN(C(=O)c1cccc(NCC(=O)O)c1)C(C1CC1)C1CC1 | 5.01
Cc1ccc(-c2nn3c(nc2=O)-c2ccccc2NC3C(=O)O)cc1C (stereo unspecified) | 19.3
CN(CC(N)=O)C(=O)c1cc(Cl)c(Cl)n1C | 8.56
O=C(C1CCCC1)N1CCN(Cc2nc(-c3ccco3)no2)CC1 | -7.84
Cc1ccc(CN2CCC(NC(=O)c3scnc3C)CC2)cc1 | -4.1
COCC1CN(C(=O)C2=CCCCC2)Cc2cnn(CC3CC3)c21 (stereo unspecified) | 3.46
Cc1ccc(C(=O)N2CCN(CC(O)c3ccc(F)cc3)CC2)s1 (stereo unspecified) | -8.93
CNC(=O)C1CCCCN1C(=O)c1csc(-c2ccc(C)o2)n1 (stereo unspecified) | 7.55
Cc1cccc(C)c1CNC1(CCO)CCOCC1 | 1.93
CCNc1ncc(CN2C[C@@H](CN3CCC(CO)CC3)[C@@H](CO)C2)cn1 | -6.03
Oc1cc(CNCCCN2CCCC2)nc2ccc(F)cc12 | -56
O=C(COCC(F)(F)C(F)F)N1CCC2(CCCN(CCO)C2=O)C1 (stereo unspecified) | 8.77
O=C(CCNC(=O)c1ccoc1)Nc1cccc(F)c1 | -8.63
Cc1cc(C2CCCN(S(=O)(=O)N(C)C)C2)ccn1 (stereo unspecified) | 21.4
COCC(=O)N1CC[C@@H](OCC2CC2)[C@@H]1Cc1cccnc1 | -4.92
CCNC(=O)[C@@H]1C[C@H](N)CN1C(=O)c1cccc(CCC(C)(C)O)c1 | 4.61
Cc1cnc(Nc2nccnc2C2CCN(C)CC2)s1 | 2.52
CNC(=O)NC(C)c1nc(-c2ccccc2)c[nH]1 (stereo unspecified) | 0.995
O=C(c1cccc(-n2cccn2)c1)N1CCCOC(CN2CCCC2)C1 (stereo unspecified) | -7.33
CN(Cc1ccco1)C(=O)Nc1cc(C(F)(F)F)c[nH]c1=O | 2.79
CNC(=O)c1cccc(NC(=O)CN2CCN(S(C)(=O)=O)CC2)c1 | 1.82
Cc1nn(C)c(C)c1CC(=O)N1CCCC(n2ccnc2)C1 (stereo unspecified) | -11.5

SMILES | cytotoxicity at 10 µM [%]
CN(Cc1ccccc1)C(=O)c1cc2c(c(S(N)(=O)=O)c1)CCC2 | -41.5
Cc1nc(CN2CCCC2Cn2cccn2)nc2ccccc12 (stereo unspecified) | -51.7
COc1cc(C(C)=O)ccc1OCC(=O)N(CC(C)C#N)C1CC1 (stereo unspecified) | -2.45
CN1C(=O)COc2ccc(NC(=O)CCc3nc4cccnc4[nH]3)cc21 | -1.23
CCOc1cc2c(cc1CCC(=O)O)CCC2 | -4.63
Cn1cc(C(=O)N2CC[C@@H]3[C@@H]2CCN3Cc2ccncc2)cn1 | -75.3
Cn1ccnc1CN1CCN(Cc2ccc(C#N)cc2)CC1 | -10.3
O=C1CNc2ncnc(Nc3cccc(Cn4cccn4)c3)c2N1 | 19.8
CN(CC(=O)Nc1ccon1)S(=O)(=O)c1cc(Cl)ccc1Cl | 0.424
Cc1nc(CN2CC(Cc3ccccc3)CC2=O)no1 (stereo unspecified) | 2.42
O=C(c1ccsc1)N1CCc2c(COCC3CC3)cncc2C1 | 1.65
O=C(NCCC1CCCCO1)c1cc(COc2cncc(Cl)c2)on1 (stereo unspecified) | -1.73
CCOc1ccnc(N2CCN(C(=O)C(C)(C)C#N)CC2)n1 | -4.91
CCc1nc(CN2CC(C(=O)OC)O[C@H](C)C2)cs1 (stereo partly specified) | -10.9
CN(C[C@@H]1CCC[C@@H]2CN(c3ncccn3)C[C@@H]21)C1CC1 | 5.18
Cc1c(CN2CCc3nc4sccc4c(=O)n3CC2)cnn1C | -2.75
Cc1[nH]ccc1C(=O)N1CCC(c2nnc(Cn3ccnc3)n2C)CC1 | -9.61
CCCn1cc2nc(N3CCCC3)[nH]cc-2c1=O | 2.13
CCc1nc(C)c(C(=O)N2CCCN(Cc3cnn(C)c3)CC2)s1 | -2.41
COCc1nn(C(C)C)c2c1CCN(Cc1ccsc1)C2 | -4.51
CC(NC(=O)Nc1cccnc1N1CCCC1)c1ccccn1 (stereo unspecified) | 8.05
COc1ccc(C)cc1-n1cnnc1C1CC(=O)N(C)C1 (stereo unspecified) | -9.25
CCn1c(SC)nnc1C1CCN(C(=O)N2CCCC2)CC1 | -0.78

SMILES | cytotoxicity at 10 µM [%]
Cc1cc(C)cc(CCC(=O)N(C)CCc2cn[nH]c2)c1 | 3.04
Cc1nn(C)c(N2CCCN(C)CC2)c1CNC(=O)CC(C)(C)C | 8
CCOc1ccc(C(=O)N2CCC(Oc3ccccc3)(C(=O)O)CC2)o1 | 14.1
Cc1cncc(C(=O)N2C[C@@H](C(=O)O)[C@H](C(C)C)C2)c1 | -4.31
CCc1cc(O)nc(C2CCCN2C(=O)c2cc(CC)on2)n1 (stereo unspecified) | -12.6
Cc1cc(C)n2nc(C(=O)N3CCCC4(CCOC4)C3)cc2n1 (stereo unspecified) | 7.73
CCN(CCO)C[C@@H]1CN(c2cc(C(F)(F)F)cc(C)n2)C[C@@H]1CO | -1.7
Nc1nc2nc(C3CCN(C(=O)c4cscn4)C3)ccc2s1 (stereo unspecified) | -5.72
O=C(OCC1CCCN1)c1cccc(NC(=O)c2ccco2)c1 (stereo unspecified) | -6.66
O=C(NCC1CC1)C1CN(C(=O)c2cccnc2)CC12CCOCC2 (stereo unspecified) | 3.25
COCc1nc(CNC2CCSC2)no1 (stereo unspecified) | -1.37
O=S(=O)(Cc1ccccc1)CC(O)Cn1cccn1 (stereo unspecified) | 3.4
O=C(Cc1ccsc1)N1CCC(O)(CN2CCc3ccccc3C2)C1 (stereo unspecified) | -7.27
O=C(NCc1ccccc1Cn1cncn1)N1CCCC1 | -5
COc1ccc(-n2ncc(C(C)NC3Cc4ccccc4C3)c2C)cc1 (stereo unspecified) | -6.32
CC1CCCCN1CCNC(=O)c1ccn(-c2cccc(F)c2)n1 (stereo unspecified) | -26
CN(C)CCC1CCCCN1Cc1cnc(-c2ccccn2)nc1 (stereo unspecified) | 3.74
Cn1cc(NC(=O)c2cccc(Cl)c2)c(=O)n(C)c1=O | -1.86
CN1CCc2c(C#N)c(NCCN3CCOCC3)n3cnnc3c2C1 | -2.84
